Test results reported in ChEMBL document CHEMBL1137710, “Synthesis and in vitro antitumor activity of new quinoxaline derivatives” (2009).

Tests used:
Type in all cases: functional
[1] = test system: OVCAR-5; test: Growth inhibition of human OVCAR5 cells after 48 hrs by sulforhodamine B assay; details: OVCAR-5, 48 h
Method in brief: (§1)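 NCI 60-human-tumor-cell-line panel, with compounds tested over a 5-log dose range. Values are taken from dose-response curves as log10 molar concentrations: GI50 is 50% net growth inhibition, TGI is total growth inhibition, and LC50 is 50% net cell death.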

[2] = test system: COLO 205; test: Growth inhibition of human COLO205 cells after 48 hrs by sulforhodamine B assay; details: COLO 205, 48 h; method in brief: as §1
[3] = test system: HCT-116; test: Growth inhibition of human HCT116 cells after 48 hrs by sulforhodamine B assay; details: HCT-116, 48 h; method in brief: as §1
[4] = test system: UO-31; test: Growth inhibition of human UO31 cells after 48 hrs by sulforhodamine B assay; details: UO-31, 48 h
Method in brief: (§2)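 Run in the NCI 60-human-tumour-cell-line panel, tested over a 5-log dose range. Dose–response curves gave three values per cell line, each as a log10 molar concentration: GI50 (50% inhibition of net cell growth), TGI (total inhibition of net growth) and LC50 (50% net cell death). The mean graph midpoint is the arithmetic mean over all lines, with insensitive lines entered at the highest concentration tested.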

[5] = test system: SW-620; test: Growth inhibition of human SW620 cells after 48 hrs by sulforhodamine B assay; details: SW-620, 48 h; method in brief: as §2
[6] = test system: U-251; test: Growth inhibition of human U251 cells after 48 hrs by sulforhodamine B assay; details: U-251, 48 h; method in brief: as §2
[7] = test system: NCI-H322M; test: Growth inhibition of human NCI-H322M cells after 48 hrs by sulforhodamine B assay; method in brief: as §1
[8] = test system: NCI/ADR-RES; test: Growth inhibition of human NCI/ADR-RES cells after 48 hrs by sulforhodamine B assay; method in brief: as §1
[9] = test system: TK-10; test: Growth inhibition of human TK10 cells after 48 hrs by sulforhodamine B assay; details: TK-10, 48 h; method in brief: as §2
[10] = test system: SNB-19; test: Growth inhibition of human SNB19 cells after 48 hrs by sulforhodamine B assay; details: SNB-19, 48 h; method in brief: as §2
[11] = test system: HL-60(TB); test: Growth inhibition of human HL-60(TB) cells after 48 hrs by sulforhodamine B assay; details: HL-60, 48 h
Method in brief: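 Tested only on compounds active in a three-line prescreen, in the NCI 60-human-tumour-cell-line panel over a 5-log dose range. Values come from dose–response curves as log10 molar GI50, the concentration inhibiting 50% net cell growth. Log10 TGI (total growth inhibition) and log10 LC50 (50% net cell death) were derived too. Mean graph midpoints include insensitive lines at the highest concentration tested.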

[12] = test system: K562; test: Growth inhibition of human K562 cells after 48 hrs by sulforhodamine B assay; details: K562, 48 h; method in brief: as §1
[13] = test system: SF-295; test: Growth inhibition of human SF295 cells after 48 hrs by sulforhodamine B assay; details: SF-295, 48 h; method in brief: as §1
[14] = test system: MDA-MB-435; test: Growth inhibition of human MDA-MB-435 cells after 48 hrs by sulforhodamine B assay; details: MDA-MB-435, 48 h; method in brief: as §1
[15] = test system: CAKI-1; test: Growth inhibition of human Caki1 cells after 48 hrs by sulforhodamine B assay; details: CAKI-1, 48 h; method in brief: as §1
[16] = test system: A549; test: Growth inhibition of human A549 cells after 48 hrs by sulforhodamine B assay; details: A549, 48 h; method in brief: as §1
[17] = test system: OVCAR-8; test: Growth inhibition of human OVCAR8 cells after 48 hrs by sulforhodamine B assay; details: OVCAR-8, 48 h; method in brief: as §1
[18] = test system: OVCAR-4; test: Growth inhibition of human OVCAR4 cells after 48 hrs by sulforhodamine B assay; details: OVCAR-4, 48 h; method in brief: as §1
[19] = test system: 786-0; test: Growth inhibition of human 786-0 cells after 48 hrs by sulforhodamine B assay; details: 786-0, 48 h; method in brief: as §1
[20] = Growth inhibition of human […] cells after 48 hrs by sulforhodamine B assay; method in brief: as §1
[21] = test system: NCI-H23; test: Growth inhibition of human NCI-H23 cells after 48 hrs by sulforhodamine B assay; details: NCI-H23, 48 h; method in brief: as §1
[22] = test system: UACC-257; test: Growth inhibition of human UACC257 cells after 48 hrs by sulforhodamine B assay; details: UACC-257, 48 h; method in brief: as §2
[23] = test system: NCI-H522; test: Growth inhibition of human NCI-H522 cells after 48 hrs by sulforhodamine B assay; details: NCI-H522, 48 h; method in brief: as §1
[24] = test system: OVCAR-3; test: Growth inhibition of human OVCAR-3 cells after 48 hrs by sulforhodamine B assay; details: OVCAR-3, 48 h; method in brief: as §1
[25] = test system: MDA-MB-231; test: Growth inhibition of human MDA-MB-231 cells after 48 hrs by sulforhodamine B assay; details: MDA-MB-231, 48 h; method in brief: as §1
[26] = test system: M14; test: Growth inhibition of human M14 cells after 48 hrs by sulforhodamine B assay; details: M14, 48 h; method in brief: as §1
[27] = test system: SK-OV-3; test: Growth inhibition of human SKOV3 cells after 48 hrs by sulforhodamine B assay; details: SK-OV-3, 48 h; method in brief: as §1
[28] = test system: HOP-62; test: Growth inhibition of human HOP62 cells after 48 hrs by sulforhodamine B assay; details: HOP-62, 48 h; method in brief: as §1
[29] = read-out: pLC50 (the source's name) (converted)

## Nc1cc(N)c2nc(-c3ccccc3)c(NCc3ccc(Cl)c(Cl)c3)nc2c1
[1]
  GI50: 24 µM
[1]; [29]
  CC50: 69.2 µM
[1]; read-out: pTGI (converted)
  TGI: 40.7 µM
[2]
  GI50: 17 µM
  LC50 (50% net cell kill): 66.1 µM
[2]; read-out: pTGI (converted)
  TGI: 33.9 µM
[3]
  GI50: 11.5 µM
  LC50 (concentration causing 50% net cell death): 50.1 µM
[3]; read-out: pTGI (converted)
  TGI: 24 µM
[4]
  GI50: 4.17 µM
[4]; [29]
  CC50: > 100 µM
[4]; read-out: pTGI (converted)
  TGI: > 100 µM
[5]
  GI50: 3.24 µM
[5]; [29]
  CC50: > 100 µM
[5]; read-out: pTGI (converted)
  TGI: 9.77 µM
[6]
  GI50: 2.09 µM
  LC50 (50% net cell kill): > 100 µM
[7]
  GI50: 13.5 µM
  LC50: 69.2 µM
[7]; read-out: pTGI (converted)
  TGI: 30.2 µM
[8]
  GI50: 17.4 µM
[8]; [29]
  CC50: > 100 µM
[8]; read-out: pTGI (converted)
  TGI: 45.7 µM
[9]
  GI50: 12.9 µM
[9]; [29]
  CC50: 72.4 µM
[9]; read-out: pTGI (converted)
  TGI: 30.2 µM
[10]
  GI50: 22.4 µM
  LC50: > 100 µM
[10]; read-out: pTGI (converted)
  TGI: 51.3 µM
[11]
  GI50: 1.82 µM
  LC50: > 100 µM
[11]; read-out: pTGI (converted)
  TGI: 7.94 µM
[12]
  GI50: 3.09 µM
  LC50: > 100 µM
[12]; read-out: pTGI (converted)
  TGI: 17.8 µM
[13]
  GI50: 15.5 µM
  LC50 (50% net cell kill): 89.1 µM
[13]; read-out: pTGI (converted)
  TGI: 37.2 µM
[14]
  GI50: 2.75 µM
[14]; [29]
  CC50: 52.5 µM
[14]; read-out: pTGI (converted)
  TGI: 7.59 µM
[15]
  GI50: 13.2 µM
[15]; [29]
  CC50: > 100 µM
[15]; read-out: pTGI (converted)
  TGI: 52.5 µM
[16]
  GI50: 10.7 µM
  LC50: 69.2 µM
[16]; read-out: pTGI (converted)
  TGI: 27.5 µM
[17]
  GI50: 3.39 µM
[17]; [29]
  CC50: > 100 µM
[17]; read-out: pTGI (converted)
  TGI: 13.5 µM
[18]
  GI50: 11.7 µM
[18]; [29]
  CC50: > 100 µM
[18]; read-out: pTGI (converted)
  TGI: > 100 µM
[19]
  GI50: 13.2 µM
[19]; [29]
  CC50: 70.8 µM
[19]; read-out: pTGI (converted)
  TGI: 30.2 µM
[20]
  GI50: 1.66 µM
  LC50: 8.32 µM
[20]; read-out: pTGI (converted)
  TGI: 3.72 µM
[21]
  GI50: 14.1 µM
  LC50 (50% net cell kill concentration): 55 µM
[21]; read-out: pTGI (converted)
  TGI: 27.5 µM
[22]
  GI50: 4.57 µM
[22]; [29]
  CC50: 43.7 µM
[22]; read-out: pTGI (converted)
  TGI: 15.8 µM
[23]
  GI50: 2.04 µM
  LC50: 22.4 µM
[23]; read-out: pTGI (converted)
  TGI: 4.9 µM
[24]
  GI50: 2.63 µM
[24]; [29]
  CC50: 31.6 µM
[24]; read-out: pTGI (converted)
  TGI: 6.92 µM
[25]
  GI50: 1.58 µM
[25]; [29]
  CC50: > 100 µM
[25]; read-out: pTGI (converted)
  TGI: 4.47 µM
[26]
  GI50: 15.8 µM
[26]; [29]
  CC50: 75.9 µM
[26]; read-out: pTGI (converted)
  TGI: 34.7 µM
[27]
  GI50: 18.6 µM
[27]; [29]
  CC50: 69.2 µM
[27]; read-out: pTGI (converted)
  TGI: 36.3 µM
[28]
  GI50: 15.8 µM
  LC50: 64.6 µM
[28]; read-out: pTGI (converted)
  TGI: 31.6 µM
